Target: Protein phosphatase methylesterase 1 (Homo sapiens) (UniProt Q9Y570)
Test: PME-1 inhibition in proteomic lysates, late-stage follow-up, cell lysate, gel ABPP, fluorescence, HeLa, MDA-MB-231 (AID 463146)
Conditions: HeLa/MDA-MB-231 lysate, FP-Rh gel ABPP fluorescence, at 10 µM (top of the series)
How it was run: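 System: human PME-1 in HeLa or MDA-MB-231 soluble proteome lysate; Amount: lysate protein 1 mg/mL; Medium: DPBS as proteome buffer; Reagent: FP-Rh probe at 1 µM; Detection: SDS-PAGE separation with in-gel fluorescence scanning of probe labeling; Schedule: 30 min compound at 25 °C, 20 min probe.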

Sequence of Protein phosphatase methylesterase 1 (Homo sapiens) (Q9Y570 whole entry, looked up): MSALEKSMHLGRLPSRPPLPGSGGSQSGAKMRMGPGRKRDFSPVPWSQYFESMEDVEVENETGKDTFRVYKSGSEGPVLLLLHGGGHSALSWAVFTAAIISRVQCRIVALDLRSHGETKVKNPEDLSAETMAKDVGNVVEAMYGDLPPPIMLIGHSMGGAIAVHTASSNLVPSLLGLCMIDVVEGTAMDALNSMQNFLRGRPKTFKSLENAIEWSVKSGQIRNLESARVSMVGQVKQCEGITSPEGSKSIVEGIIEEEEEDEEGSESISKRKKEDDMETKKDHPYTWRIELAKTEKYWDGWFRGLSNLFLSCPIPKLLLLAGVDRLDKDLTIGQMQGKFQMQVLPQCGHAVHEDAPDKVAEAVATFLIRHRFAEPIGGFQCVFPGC

`COC(=O)N1C(=O)[C@@](c2ccccc2)(C2CCCC2)N1C(=O)OC` gave an inhibition (HeLa Lysate) of 100%.

Compound `COC(=O)N1C(=O)[C@](c2ccccc2)(C2CCCC2)N1C(=O)OC` has an inhibition (HeLa Lysate) of 100% and an inhibition (MDA-MB-231 Lysate) of 100%.

Work on `COC(=O)N1C(=O)[C@@](c2ccccc2)(C2CCCCC2)N1C(=O)OC` yielded an inhibition (HeLa Lysate) of 100%.

For `COC(=O)N1C(=O)[C@](c2ccccc2)(C2CCCCC2)N1C(=O)OC`, the inhibition (HeLa Lysate) was 100% and the inhibition (MDA-MB-231 Lysate) was 100%.
